Data: ChEMBL document CHEMBL3877308, “Design, synthesis and in vitro biological evaluation of oligopeptides targeting E. coli type I signal peptidase (LepB)” (Bioorg Med Chem, 2017)
Converted amounts (≈) assume the structure as drawn.

What was measured:
Escherichia coli [1] = test: Antibacterial activity against Escherichia coli CH3130 harboring tolC deletion mutant after 16 to 20 hrs by broth microdilution assay; type: functional
How it was run: (§1)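 Broth microdilution MIC in cation-adjusted Mueller-Hinton II medium, following EUCAST and CLSI guidelines; tested on a panel of Gram-negative strains plus S. aureus ATCC 29213 (wild-type).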

[2] = target: Signal peptidase I (Escherichia coli K-12) (UniProt P00803); test: Inhibition of full length Escherichia coli His6-tagged LepB expressed in Escherichia coli C43(DE3) assessed as residual activity at 5 uM using dabcyl-VEVGGTATAGAFSRPGLE-(EDANS) as substrate preincubated for 10 mins followed by substrate addition measured for 2 hrs by FRET assay relative to control
How it was run: (§2)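 Enzyme came from the membrane fraction, extracted with 1% reduced Triton X-100 and purified by metal-chelation chromatography in 0.5% detergent. FRET pair was dabcyl acceptor and EDANS donor. EcLepB (final about 50 nM) was pre-incubated with compound 10 min at 22 °C. Reaction was then run with 8 µM substrate, following the linear fluorescence increase at 22 °C for 2 h.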

[3] = target: Signal peptidase I (Escherichia coli K-12) (UniProt P00803); test: Inhibition of full length Escherichia coli His6-tagged LepB expressed in Escherichia coli C43(DE3) assessed as residual activity at 0.156 uM using dabcyl-VEVGGTATAGAFSRPGLE-(EDANS) as substrate preincubated for 10 mins followed by substrate addition measured for 2 hrs by FRET assay relative to control; how it was run: as §2
Escherichia coli [4] = test: Antibacterial activity against wild type Escherichia coli ATCC 25922 after 16 to 20 hrs by broth microdilution assay; type: functional
How it was run: (§3)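 MIC by broth microdilution in cation-adjusted Mueller-Hinton II medium, following EUCAST and CLSI guidelines; panel of Gram-negative strains plus S. aureus ATCC 29213.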

Signal peptidase I = Signal peptidase I (Escherichia coli K-12, UniProt P00803); test: Inhibition of full length Escherichia coli His6-tagged LepB expressed in Escherichia coli C43(DE3) using dabcyl-VEVGGTATAGAFSRPGLE-(EDANS) as substrate preincubated for 10 mins followed by substrate addition measured for 2 hrs by FRET assay
How it was run: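 Enzyme extracted from the membrane fraction with 1% reduced Triton X-100 and purified by metal-chelation chromatography in 0.5% detergent. Enzyme (final ~50 nM) was pre-incubated with compound for 10 min at 22 °C. The linear rise in EDANS donor fluorescence (dabcyl acceptor) was then followed at 22 °C for 2 h. IC50 came from non-linear regression of sigmoidal rate-versus-concentration curves.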

[5] = target: Signal peptidase I (Escherichia coli K-12) (UniProt P00803); test: Inhibition of full length Escherichia coli His6-tagged LepB expressed in Escherichia coli C43(DE3) at 100 uM using dabcyl-VEVGGTATAGAFSRPGLE-(EDANS) as substrate preincubated for 10 mins followed by substrate addition measured for 2 hrs by FRET assay relative to control; how it was run: as §2
Acinetobacter baumannii = test: Antibacterial activity against wild type Acinetobacter baumannii ATCC 19606 after 16 to 20 hrs by broth microdilution assay; type: functional; how it was run: as §3
[6] = target: Signal peptidase I (Escherichia coli K-12) (UniProt P00803); test: Inhibition of full length Escherichia coli His6-tagged LepB expressed in Escherichia coli C43(DE3) assessed as residual activity at 10 uM using dabcyl-VEVGGTATAGAFSRPGLE-(EDANS) as substrate preincubated for 10 mins followed by substrate addition measured for 2 hrs by FRET assay relative to control; how it was run: as §2
Pseudomonas aeruginosa [7] = test: Antibacterial activity against wild type Pseudomonas aeruginosa PAO1 after 16 to 20 hrs by broth microdilution assay; type: functional; how it was run: as §3
Staphylococcus aureus = test: Antibacterial activity against wild type Staphylococcus aureus ATCC 29213 after 16 to 20 hrs by broth microdilution assay; type: functional; how it was run: as §3
[8] = Cytotoxicity against human HepG2 cells assessed as reduction in cell viability after 72 hrs by fluorescein diacetate dye based fluorometric microculture assay; type: toxicity
How it was run: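 FMCA on HepG2 cells read at 72 h. Survival index (%) is fluorescence in test wells as percent of control cultures, with blank values subtracted. IC50 was obtained by non-linear regression of log concentration-effect curves.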

[9] = target: Signal peptidase I (Escherichia coli K-12) (UniProt P00803); test: Inhibition of full length Escherichia coli His6-tagged LepB expressed in Escherichia coli C43(DE3) assessed as residual activity at 0.01 uM using dabcyl-VEVGGTATAGAFSRPGLE-(EDANS) as substrate preincubated for 10 mins followed by substrate addition measured for 2 hrs by FRET assay relative to control; how it was run: as §2
[10] = target: Signal peptidase I (Escherichia coli K-12) (UniProt P00803); test: Inhibition of full length Escherichia coli His6-tagged LepB expressed in Escherichia coli C43(DE3) assessed as residual activity at 0.02 uM using dabcyl-VEVGGTATAGAFSRPGLE-(EDANS) as substrate preincubated for 10 mins followed by substrate addition measured for 2 hrs by FRET assay relative to control; how it was run: as §2
Escherichia coli [11] = test: Antibacterial activity against Escherichia coli D22 harboring lpxC mutant after 16 to 20 hrs by broth microdilution assay; type: functional; how it was run: as §1
[12] = target: Signal peptidase I (Escherichia coli K-12) (UniProt P00803); test: Inhibition of full length Escherichia coli His6-tagged LepB expressed in Escherichia coli C43(DE3) assessed as residual activity at 0.001 uM using dabcyl-VEVGGTATAGAFSRPGLE-(EDANS) as substrate preincubated for 10 mins followed by substrate addition measured for 2 hrs by FRET assay relative to control; how it was run: as §2
[13] = target: Signal peptidase I (Escherichia coli K-12) (UniProt P00803); test: Inhibition of full length Escherichia coli His6-tagged LepB expressed in Escherichia coli C43(DE3) assessed as residual activity at 0.625 uM using dabcyl-VEVGGTATAGAFSRPGLE-(EDANS) as substrate preincubated for 10 mins followed by substrate addition measured for 2 hrs by FRET assay relative to control; how it was run: as §2
[14] = target: Signal peptidase I (Escherichia coli K-12) (UniProt P00803); test: Inhibition of full length Escherichia coli His6-tagged LepB expressed in Escherichia coli C43(DE3) assessed as residual activity at 2.5 uM using dabcyl-VEVGGTATAGAFSRPGLE-(EDANS) as substrate preincubated for 10 mins followed by substrate addition measured for 2 hrs by FRET assay relative to control; how it was run: as §2
[15] = target: Signal peptidase I (Escherichia coli K-12) (UniProt P00803); test: Inhibition of full length Escherichia coli His6-tagged LepB expressed in Escherichia coli C43(DE3) assessed as residual activity at 0.002 uM using dabcyl-VEVGGTATAGAFSRPGLE-(EDANS) as substrate preincubated for 10 mins followed by substrate addition measured for 2 hrs by FRET assay relative to control; how it was run: as §2
[16] = target: Signal peptidase I (Escherichia coli K-12) (UniProt P00803); test: Inhibition of full length Escherichia coli His6-tagged LepB expressed in Escherichia coli C43(DE3) assessed as residual activity at 0.0005 uM using dabcyl-VEVGGTATAGAFSRPGLE-(EDANS) as substrate preincubated for 10 mins followed by substrate addition measured for 2 hrs by FRET assay relative to control; how it was run: as §2
Pseudomonas aeruginosa [17] = test: Antibacterial activity against wild type Pseudomonas aeruginosa PAO750 harboring efflux defective mutant after 16 to 20 hrs by broth microdilution assay; type: functional; how it was run: as §1
[18] = Hemolytic activity against human RBC at 100 uM after 45 mins by spectrophotometric method relative to control; type: ADME, cell-based, Erythrocyte; conditions: red blood cells (RBC), read-out: Activity
How it was run: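 Hemolysis was tested using red blood cells from heparinized human blood.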

Klebsiella pneumoniae = test: Antibacterial activity against wild type Klebsiella pneumoniae […] after 16 to 20 hrs by broth microdilution assay; type: functional; how it was run: as §3
[19] = target: Signal peptidase I (Escherichia coli K-12) (UniProt P00803); test: Inhibition of full length Escherichia coli His6-tagged LepB expressed in Escherichia coli C43(DE3) assessed as residual activity at 1.25 uM using dabcyl-VEVGGTATAGAFSRPGLE-(EDANS) as substrate preincubated for 10 mins followed by substrate addition measured for 2 hrs by FRET assay relative to control; how it was run: as §2
[20] = target: Signal peptidase I (Escherichia coli K-12) (UniProt P00803); test: Inhibition of full length Escherichia coli His6-tagged LepB expressed in Escherichia coli C43(DE3) assessed as residual activity at 0.313 uM using dabcyl-VEVGGTATAGAFSRPGLE-(EDANS) as substrate preincubated for 10 mins followed by substrate addition measured for 2 hrs by FRET assay relative to control; how it was run: as §2
[21] = target: Signal peptidase I (Escherichia coli K-12) (UniProt P00803); test: Inhibition of full length Escherichia coli His6-tagged LepB expressed in Escherichia coli C43(DE3) assessed as residual activity at 0.039 uM using dabcyl-VEVGGTATAGAFSRPGLE-(EDANS) as substrate preincubated for 10 mins followed by substrate addition measured for 2 hrs by FRET assay relative to control; how it was run: as §2
[22] = target: Signal peptidase I (Escherichia coli K-12) (UniProt P00803); test: Inhibition of full length Escherichia coli His6-tagged LepB expressed in Escherichia coli C43(DE3) assessed as residual activity at 0.005 uM using dabcyl-VEVGGTATAGAFSRPGLE-(EDANS) as substrate preincubated for 10 mins followed by substrate addition measured for 2 hrs by FRET assay relative to control; how it was run: as §2
[23] = target: Signal peptidase I (Escherichia coli K-12) (UniProt P00803); test: Inhibition of full length Escherichia coli His6-tagged LepB expressed in Escherichia coli C43(DE3) assessed as residual activity at 0.078 uM using dabcyl-VEVGGTATAGAFSRPGLE-(EDANS) as substrate preincubated for 10 mins followed by substrate addition measured for 2 hrs by FRET assay relative to control; how it was run: as §2

Sequence of Signal peptidase I (Escherichia coli K-12) (P00803 whole entry): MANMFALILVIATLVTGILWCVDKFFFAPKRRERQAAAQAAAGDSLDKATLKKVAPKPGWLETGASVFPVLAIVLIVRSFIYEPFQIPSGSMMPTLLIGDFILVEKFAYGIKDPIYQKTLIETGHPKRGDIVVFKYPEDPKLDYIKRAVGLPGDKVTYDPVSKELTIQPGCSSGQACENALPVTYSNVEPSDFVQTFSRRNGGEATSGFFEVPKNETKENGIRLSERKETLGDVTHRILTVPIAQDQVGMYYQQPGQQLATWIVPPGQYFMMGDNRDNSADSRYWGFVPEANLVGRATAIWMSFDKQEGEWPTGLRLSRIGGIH
Sequence of Signal peptidase I (P00803 whole entry): as above

SMILES | MIC (Escherichia coli [1]) | Activity [2] | Activity [3] | MIC (Escherichia coli [4]) | IC50 (Signal peptidase I) | inhibition [5] | MIC (Acinetobacter baumannii) | MIC (Pseudomonas aeruginosa [7]) | MIC (Staphylococcus aureus) | IC50 at 72 h [8] | Activity [9] | Activity [10] | MIC (Escherichia coli [11]) | Activity [12] | Activity [13] | Activity [14] | Activity [15] | Activity [16] | MIC (Pseudomonas aeruginosa [17]) | hemolysis at 0.75 h, 100 µM [18] | also measured
CCCCCCc1ccc(-c2ccc(C(=O)N3CC(CN)C[C@H]3C(=O)N[C@H](C(=O)N[C@@H](C)C(=O)N[C@@H](CC(N)=O)C(=O)N[C@@H](C)B3O[C@@H]4C[C@@H]5C[C@@H](C5(C)C)[C@]4(C)O3)[C@H](C)O)cc2)cc1 (stereo partly specified) | 4 µg/mL (≈ 4.44 µM) | 4.04% | 6.31% | 32 µg/mL (≈ 35.6 µM) | 18 nM | > 50% | 32 µg/mL (≈ 35.6 µM) | 64 µg/mL (≈ 71.1 µM) | 0.5 µg/mL (≈ 0.556 µM) | 18600 nM | 81.6% | 37.6% | 1 µg/mL (≈ 1.11 µM) | 89.7% | 5.53% | 0.353% | 88.8% | 99.3% | 8 µg/mL (≈ 8.89 µM) | 5.7% | Activity [6]: 3.93%; MIC (Klebsiella pneumoniae): 16 µg/mL (≈ 17.8 µM); Activity [19]: 0.881%
CCCCCCc1ccc(-c2ccc(C(=O)N3CCC[C@H]3C(=O)N[C@H](C(=O)N[C@@H](C)C(=O)N[C@@H](CC(N)=O)C(=O)N[C@@H](C)B3O[C@@H]4C[C@@H]5C[C@@H](C5(C)C)[C@]4(C)O3)[C@H](C)O)cc2)cc1 | 64 µg/mL (≈ 73.5 µM) | 11.2% | 16.9% | > 64 µg/mL | 12 nM | > 50% | > 64 µg/mL | > 64 µg/mL | 4 µg/mL (≈ 4.59 µM) | 4700 nM | 57% | 51.2% | 16 µg/mL (≈ 18.4 µM) | 94.4% | 16% | 7.64% | 92.8% | 100% | > 64 µg/mL | 1.1% | Activity [20]: 17.4%; Activity [21]: 16.8%; Activity [22]: 82.2%; Activity [23]: 11.5%; MIC (Klebsiella pneumoniae): > 64 µg/mL; Activity [19]: 11.4%
CCCCCCc1ccc(-c2ccc(C(=O)N3CC(CN)C[C@H]3C(=O)N[C@H](C(=O)N[C@@H](C)C(=O)N[C@@H](CC(N)=O)C(=O)N[C@@H](C)B(O)O)[C@H](C)O)cc2)cc1 (stereo partly specified) | 2 µg/mL (≈ 2.61 µM) | 28.2% | 27.4% | 16 µg/mL (≈ 20.9 µM) | 6 nM | > 50% | 8 µg/mL (≈ 10.4 µM) | 64 µg/mL (≈ 83.6 µM) | 0.25 µg/mL (≈ 0.326 µM) | 15600 nM | 51.8% | 36.2% | 0.5 µg/mL (≈ 0.653 µM) | 86.8% | 25.1% | 24.8% | 85.8% | 88.8% | 4 µg/mL (≈ 5.22 µM) | 2.5% | Activity [20]: 25.3%; Activity [21]: 27.7%; Activity [6]: 24.6%; Activity [22]: 60.1%; Activity [23]: 25.7%; MIC (Klebsiella pneumoniae): 8 µg/mL (≈ 10.4 µM); Activity [19]: 28.4%
